High-throughput results from PubChem BioAssay.
Runt-CBFb FRET – inhibitors of RUNX1 Runt–CBFb binding, primary screen, biochemical, FRET, Cerulean-Runt, Venus-CBFb, uHTS. Runt-related transcription factor 1 (Homo sapiens) + Core-binding factor subunit beta …. Cerulean-Runt/Venus-CBFb FRET ratio 530/480, 1 h. inhibition, % at 20 µM. hit rate 0.46% among 220,000. AID 1496, 2009;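 active = inhibition over about 50% at 20 µM in the single-dose screen, limit read from the data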;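 also: 0% = DMSO wells and 100% = excess unlabeled CBFb competitor control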
Target sequence (Q01196 whole entry, looked up): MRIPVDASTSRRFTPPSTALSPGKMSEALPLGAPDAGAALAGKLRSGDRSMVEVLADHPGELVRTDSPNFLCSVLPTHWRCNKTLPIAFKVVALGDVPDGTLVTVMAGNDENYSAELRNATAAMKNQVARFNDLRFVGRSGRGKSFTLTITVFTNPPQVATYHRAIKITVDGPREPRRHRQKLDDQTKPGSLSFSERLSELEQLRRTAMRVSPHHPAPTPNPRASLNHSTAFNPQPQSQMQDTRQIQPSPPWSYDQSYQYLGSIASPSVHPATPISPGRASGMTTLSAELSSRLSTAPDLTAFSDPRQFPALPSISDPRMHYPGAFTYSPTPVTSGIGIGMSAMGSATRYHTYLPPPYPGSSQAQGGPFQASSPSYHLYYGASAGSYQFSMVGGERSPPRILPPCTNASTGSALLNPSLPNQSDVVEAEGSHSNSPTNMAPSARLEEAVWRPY
Target sequence (Q13951 whole entry, looked up): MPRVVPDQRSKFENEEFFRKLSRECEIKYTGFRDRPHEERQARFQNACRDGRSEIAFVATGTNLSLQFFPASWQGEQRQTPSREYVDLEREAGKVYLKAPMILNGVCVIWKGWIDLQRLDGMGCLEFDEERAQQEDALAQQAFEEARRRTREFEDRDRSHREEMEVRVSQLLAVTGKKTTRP
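Assay system: Cerulean-Runt domain / Medium: Tris 50 mM pH 7.5, KCl, K2SO4, 0.01% BSA / Timing: protein complex preformed 1 h, compound exposure 1 h, room temperature, dark / Measured by: FRET, excitation 422 nm, emission at 530 and 480 nm / Evaluation: loss of energy transfer signal / Control set: 5 µM unlabeled CBFb as full-inhibition high control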
CaV13 ICDI inh – Disruptors of the CACNA1D IQ motif to Ca2+-dependent inactivation inhibitor domain association, primary screening, Förster resonance energy transfer in intact living …; hit rate 0.098% among 340,000; HEK cells, CFP/YFP FRET ICDI-IQ, plate reader, 10 min; percent FRET-ratio fall versus neutral wells; AID 743397; inhibition, % at 12.3 µM;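 active = mean replicate inhibition of at least 30% and at least 1% of replicates passing that level; inconclusive = only one of the two criteria is met; inactive = neither criterion is met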;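 also: 0% = median of the neutral control wells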
Runt-SMMHC FRET – inhibitors of RUNX1 Runt–CBFb-SMMHC binding, primary screen, biochemical, FRET, Cerulean-Runt, Venus-CBFb-SMMHC, uHTS. Runt-related transcription factor 1 (Homo sapiens) + Core-binding factor subunit beta …. Cerulean-Runt/Venus-CBFb-SMMHC FRET ratio 530/480, 1 h. inhibition, % at 20 µM. hit rate 0.74% among 220,000;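 active = mean inhibition across duplicate retests at 20 µM reaching about 50%, limit read from the data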;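 also: 0% = DMSO wells and 100% = wells with excess untagged CBFb-SMMHC; inhibitors lower the FRET ratio by blocking Runt binding to CBFb-SMMHC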
RanGTP-Imp inh – inhibitors of RanGTP-importin-beta interaction, primary screen, biochemical, FRET, CFP-Ran, YFP-importin-beta, homogeneous | Ran GTPase (GTP-bound) - importin-beta complex | cell-free CFP-Ran/YFP-importin-beta FRET ratio | inhibition, % (concentration not given with the values) | hit rate 1.1% among 300,000;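 active = more than half of the replicate wells show a fall in the fluorescence ratio signal beyond about 16%, limit read from the data, passing the limit was not always enough; inconclusive = exactly half of the replicate wells pass the set limit; inactive = fewer than half of replicates pass the limit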;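 also: 0% = DMSO wells and 100% = Ran loaded with GDP instead of GTP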
Hck Nef HTS – inhibitors of Nef-activated human Hck kinase, primary screen, biochemical, Z-Lyte FRET, 384-well, Hck-YEEI | Tyrosine-protein kinase HCK (Homo sapiens), P08631 | Recombinant Hck-YEEI plus Nef, Z-Lyte FRET kinase assay | inhibition, % at 20 µM | hit rate 0.68% among 220,000 | AID 463187, 2010;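 active = Hck-Nef kinase inhibition above about 50%, limit read from the data; inactive = inhibition below that limit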;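 also: 0% = DMSO with Hck plus Nef and 100% = Hck alone without Nef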
* marks the source's active call; other numbers are inactive results; ? = inconclusive; · = no result shown; + = active, no number. Hits are enriched below; roughly 1.5% of the tested compounds scored in any of these assays.

SMILES | Runt-CBFb FRET | CaV13 ICDI inh | Runt-SMMHC FRET | RanGTP-Imp inh | Hck Nef HTS
CCCOc1ccc(C(=O)NNC(=S)NC(=O)c2ccco2)cc1 | 4.7 | 34.6* | 1.8 | 2.5 | 14.0
Cc1cc(C)cc(OCC(=O)OC/C(O)=C(\C#N)c2nc3ccccc3[nH]2)c1 | 2.4 | -16.3 | 2.1 | -3.1 | 6.2
Cc1cc(OCCn2cnc3ccccc3c2=O)ccc1[N+](=O)[O-] | -3.2 | -2.7 | 5.1 | -0.5 | 4.1
CSc1ccc(NC(=O)CSc2nc3[nH]c(=O)cc(O)c3s2)cc1 | · | -4.6 | · | · | ·
COc1ccc(C2C(C#N)=C(N)Oc3cc(O)ccc32)cc1Cl (stereo unspecified) | · | + | · | 59.1* | ·
CCCc1nc(SCC(=O)NNC(=O)c2ccc(OC)cc2)c2ccccc2n1 | -2.5 | -4.3 | -3.3 | 4.5 | 24.4
CN1Cc2sc(NC(=S)NC(=O)c3ccccc3)c(C#N)c2CC1(C)C | 14.0 | 9.3 | 67.1* | 144.8* | 8.6
Cc1nn(C(=O)c2ccco2)c(C)c1Sc1ccccc1 | 52.9* | · | -2.0 | 5.6 | -1.8
N#CC1=C(N)C2=C(N3CCCCC3)CCCC2C1(C#N)C#N (stereo unspecified) | -13.9 | · | -36.6 | -19.4 | -0.1
Cc1ccc(S(=O)(=O)Nc2ccc(Nc3ccccc3)cc2)cc1 | · | 68.5* | · | -4.1 | ·
COc1ccccc1-n1c(N)c(C(=O)NCC2CCCO2)c2nc3ccccc3nc21 (stereo unspecified) | -5.7 | -0.9 | 2.2 | 57.3* | 45.6
CCC(CC)COC(=O)C1=C(C)NC(=O)NC1c1ccc(N(C)C)cc1 (stereo unspecified) | · | -57.6 | · | 16.0* | ·
Cc1ccc2cc3c(NC(=O)c4ccco4)nn(CC(C)C)c3nc2c1 | 16.8 | · | 34.7 | 39.4* | 11.0
CCOC(=O)C1(CCC(C)C)CC(CSc2nc3ccccc3[nH]2)OC1=O (stereo unspecified) | -0.6 | -6.8 | 3.1 | 1.0 | 1.1
CC(=O)c1cc2c(ccc3ccccc32)oc1=O | · | + | · | 116.2* | ·
O=S(=O)(Nc1ccc(Nc2ccccc2)cc1)c1ccc(F)cc1 | · | -4.2 | · | 3.8 | ·
Cn1c2ccccc2c(=O)c2ccc(C#CC3(N)CCCCC3)cc21 | · | 25.7 | · | 163.4* | ·
CN(C)S(=O)(=O)N1CCC(CCCC2CCN(S(=O)(=O)N(C)C)CC2)CC1 | 0.1 | -8.5 | -6.1 | 4.3 | 0.1
COc1ccc(N(CC(=O)N2CCCCCC2)S(=O)(=O)c2ccc(OC)c(OC)c2)cc1 | · | -3.9 | · | -3.5 | ·
S=C(c1c[nH]c2ccccc12)N1CCCC1 | -0.8 | -2.6 | -2.9 | -1.7 | 18.0
CC1=C(C#N)C(c2ccc(O)cc2)C2=C(CC(C)(C)CC2=O)N1 (stereo unspecified) | 3.7 | -6.6 | 8.4 | -0.6 | 0.4
N#Cc1c(N)n(-c2cccc(C(=O)O)c2)c2nc3ccccc3nc12 | 99.3* | -1.0 | 81.7* | ? | 21.0
CC[C@@]12C(=O)N(c3cccc(Br)c3)C(=O)N1[C@H](c1cccc(C)c1)[C@@H]1C(=O)N(Cc3ccccc3)C(=O)[C@@H]12 | · | -4.4 | · | -1.1 | ·
Cc1cc(C)nc(SCC(=O)Nc2ccc(S(=O)(=O)Nc3onc(C)c3C)cc2)n1 | 1.7 | 80.0* | 0.2 | 1.7 | 2.1
Cc1cccn2c(=O)c3cc(C(=O)NC4CCCC4)n(C)c3nc12 | · | -7.0 | · | -0.8 | ·
SMILES | Runt-CBFb FRET | CaV13 ICDI inh | Runt-SMMHC FRET | RanGTP-Imp inh | Hck Nef HTS
Nc1ccc2c(c1)N=[N+]([O-])c1cc(N)ccc1C2 | 0.9 | -16.7 | -3.4 | 31.7* | 6.0
O=C(CN1C(=O)NC2(CCCCCCC2)C1=O)NC1CCCc2ccccc21 (stereo unspecified) | 1.0 | -13.2 | 1.8 | 5.9 | 3.0
CC1CCN(S(=O)(=O)c2ccc(NC(=O)CN3CCOCC3)cc2)CC1 | 0.3 | -7.6 | -1.2 | 0.5 | -0.9
COc1ccc(C(c2nnnn2-c2ccc3c(c2)OCCO3)N2CCN(C/C=C/c3ccccc3)CC2)cc1 (stereo unspecified) | · | -6.4 | · | · | ·
CO[C@@H]1CN(C)C(=O)c2cc(NC(=O)NC3CCCCC3)ccc2OC[C@@H](C)N(CCc2ccccc2)C[C@@H]1C | · | -15.7 | · | · | ·
O=C(Nc1ccc(S(=O)(=O)Nc2nccs2)cc1)C(F)(F)F | · | -5.5 | · | 4.8 | ·
CCCCn1c(=NC(=O)c2ccco2)c(C(=O)OCC)cc2c(=O)n3cccc(C)c3nc21 | 9.5 | 6.2 | 81.7* | 122.5* | 34.1
COCCNC(=O)/C(C#N)=C/c1ccc(-c2ccc(S(=O)(=O)N3CCOCC3)cc2)o1 | 8.9 | -5.4 | 24.5 | 15.2* | 2.1
CCN1C(=O)c2cccc3c(S(=O)(=O)N(C)C)ccc1c23 | · | 42.4* | · | · | ·
CCOC(=O)c1ccccc1NC(=O)CSc1nnc(COc2ccccc2)n1CC | -2.8 | -5.8 | -1.7 | -3.0 | 0.6
CC(CNC(=S)Nc1cc(F)cc(F)c1)CSc1ccc(Cl)cc1 (stereo unspecified) | 1.0 | -5.1 | -7.5 | -2.7 | 19.6
N#Cc1c(N)n(CCNC(=O)c2ccccc2)c2nc3ccccc3nc12 | 110.9* | -10.3 | 76.0* | 58.1* | 11.6
CN1C(=O)C2(C(C#N)=C(N)N(c3cc(Cl)cc(Cl)c3)C3=C2C(=O)CCC3)c2ccccc21 (stereo unspecified) | -1.1 | · | 2.3 | 3.5 | 3.9
O=C(c1ccncc1)N1CCN(S(=O)(=O)c2cccc(F)c2)CC1 | · | -3.2 | · | 1.7 | ·
COc1cc(C(=O)NCCCNc2nc3cc(C)c(C)cc3cc2C#N)cc(OC)c1OC | · | 29.6 | 18.4 | 49.7* | 36.4
COc1ccc2c(C#N)c3ccccn3c2c1 | 20.3 | -2.2 | 91.9* | 0.2 | -41.4
Cn1c2ccccc2c(=O)c2cc(C#Cc3ccccn3)ccc21 | · | 5.4 | · | 147.1* | ·
COc1cc(OC)c(OC)cc1/C=N/Nc1ncnc2c1[nH]c1ccccc12 | 19.6 | -3.1 | 75.0* | ? | 52.7*
COCCn1c(-c2cccs2)nc2nc3ccccc3nc21 | 41.4 | -19.1 | 86.6* | 7.2 | 30.8
CC1(c2nnc(-c3ccccc3)o2)CC(c2ccncc2)=NO1 (stereo unspecified) | 2.9 | -10.4 | 0.0 | -1.3 | 24.1
CCOC(=O)c1ccc[n+](CC(=O)c2ccccc2)c1 | -3.3 | -18.7 | -8.7 | 25.2* | -1.3
Cc1ccc2nc3c(cc(C#N)c(=N)n3CC3CCCO3)c(=O)n2c1 (stereo unspecified) | 10.8 | · | 42.1 | · | ·
CC(C)c1nc2sc3c(SCC(N)=O)ncnc3c2c2c1CCC2 | -1.4 | -5.0 | -5.3 | -1.2 | 2.3
O=C(/C=C/c1cccc(C(F)(F)F)c1)Nc1cccc(C(F)(F)F)c1 | -1.4 | · | 0.3 | -1.4 | 2.3
